Assay results reported in ChEMBL document CHEMBL4145525, “Machine learning prioritizes synthesis of primaquine ureidoamides with high antimalarial activity and attenuated cytotoxicity” (Eur J Med Chem, 2018).

What was measured:
Plasmodium falciparum = assay: Antiplasmodial activity against erythrocytic stage of Plasmodium falciparum NF54 assessed as reduction in [3H]hypoxanthine incorporation after 48 hrs by liquid scintillation counting method; assay type: functional, organism-based
How it was run: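 Asexual blood-stage NF54 grown in hypoxanthine-free RPMI 1640 with HEPES, NaHCO3, neomycin and Albumax, using washed human A+ erythrocytes at 2.5% hematocrit and 0.3% parasitemia. Compounds were made as 10 mg/ml DMSO stocks and run as eleven 3-fold dilutions, 100 to 0.002 µg/ml. Incubation at 37 °C in 4% CO2, 3% O2, 93% N2. After 48 h, 0.5 µCi 3H-hypoxanthine was added for a further 24 h, then harvested and scintillation counted. IC50 by linear interpolation of sigmoidal curves; averages of 2–3 independent experiments.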

L6 = assay: Cytotoxicity against rat L6 cells assessed as reduction in cell viability after 70 hrs by Alamar blue assay; assay type: cell-based; settings: L6, 70 h
How it was run: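 L6 rat skeletal myoblasts were plated at 4000 cells/well in RPMI 1640 with L-glutamine and 10% FBS. Eleven 3-fold drug dilutions, 100 to 0.002 µg/ml. After 70 h, Alamar Blue was added for 2 h and fluorescence read (ex 536 nm, em 588 nm). IC50 by linear interpolation from sigmoid dose-inhibition curves.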

[1] = Selectivity index, ratio of IC50 for rat L6 cells to IC50 for erythrocytic stage of Plasmodium falciparum NF54; assay type: toxicity; settings: read-out: Ratio IC50
How it was run: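 Ratio of the L6 cytotoxicity IC50 to the IC50 against P. falciparum NF54.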

SMILES	IC50 (Plasmodium falciparum)	IC50 (L6)	selectivity ratio [1]
COc1cc(NC(C)CCCNC(=O)NCCCC(C)Nc2cc(OC)cc3cccnc23)c2ncccc2c1 (stereo unspecified)	6.4 µM	> 180 µM	> 28.1
COc1ccc(/C=C/C(=O)NCCCC(C)Nc2cc(OC)cc3cccnc23)cc1 (stereo unspecified)	12.4 µM	> 240 µM	> 19.4
COc1cc(NC(C)CCCNC(=O)/C=C/c2ccccc2)c2ncccc2c1 (stereo unspecified)	15.1 µM	18.5 µM	1.2
COc1cc(NC(C)CCCNC(=O)/C=C/c2ccc(Cl)cc2)c2ncccc2c1 (stereo unspecified)	13.7 µM	16.8 µM	1.2
COc1ccc(/C(=N/NC(=O)NNC(=O)NCCCC(C)Nc2cc(OC)cc3cccnc23)c2ccccc2)cc1 (stereo unspecified)	5.6 µM	16 µM	2.9
COc1cc(NC(C)CCCNC(=O)NNC(=O)N(C)C(c2ccccc2)c2ccccc2)c2ncccc2c1 (stereo unspecified)	10 µM	10.4 µM	1
COc1cc(NC(C)CCCNC(=O)NNC(=O)NC(c2ccccc2)c2ccc(Cl)cc2)c2ncccc2c1 (stereo unspecified)	7.5 µM	8.4 µM	1.1
COc1cc(NC(C)CCCNC(=O)NNC(=O)NCCCC(C)Nc2cc(OC)cc3cccnc23)c2ncccc2c1 (stereo unspecified)	3.7 µM	76.6 µM	20.7
COc1cc(NC(C)CCCNC(=O)NNC(=O)Nc2ccc(Cl)c(C(F)(F)F)c2)c2ncccc2c1 (stereo unspecified)	15.2 µM	–	–
COc1cc(NC(C)CCCNC(=O)NNC(=O)NCCCO)c2ncccc2c1 (stereo unspecified)	58.8 µM	–	–
COc1cc(NC(C)CCCNC(=O)NNC(=O)NCCCCCO)c2ncccc2c1 (stereo unspecified)	43.7 µM	–	–
COc1cc(NC(C)CCCNC(=O)NNC(=O)N(CCO)CCO)c2ncccc2c1 (stereo unspecified)	41.4 µM	178 µM	4.3
COc1cc(NC(C)CCCNC(=O)NNC(=O)NC(CO)(CO)CO)c2ncccc2c1 (stereo unspecified)	66.7 µM	–	–
COc1cc(NC(C)CCCNC(=O)NC(c2ccccc2)c2ccc(Cl)cc2)c2ncccc2c1 (stereo unspecified)	4.3 µM	140 µM	32.6
COc1ccc(/C(=N/NC(=O)NCCCC(C)Nc2cc(OC)cc3cccnc23)c2ccccc2)cc1 (stereo unspecified)	4.1 µM	> 195 µM	> 47.6
COc1cc(NC(C)CCCNC(=O)NCCNC(c2ccccc2)(c2ccccc2)c2ccccc2)c2ncccc2c1 (stereo unspecified)	1.5 µM	> 171 µM	> 114
COc1cc(NC(C)CCCNC(=O)Nc2ccc(Cl)c(C(F)(F)F)c2)c2ncccc2c1 (stereo unspecified)	17.1 µM	–	–
COc1cc(NC(C)CCCNC(=O)Nc2cc(C(F)(F)F)cc(C(F)(F)F)c2)c2ncccc2c1 (stereo unspecified)	11.9 µM	14.9 µM	1.3
COc1cc(NC(C)CCCNC(=O)NNC(=O)Nc2ccc(C(F)(F)F)cc2)c2ncccc2c1 (stereo unspecified)	10.3 µM	14.9 µM	1.4
COc1cc(NC(C)CCCNC(=O)NNC(=O)Nc2ccc(Cl)cc2)c2ncccc2c1 (stereo unspecified)	17.8 µM	91.9 µM	5.2
COc1cc(NC(C)CCCNC(=O)NNC(=O)Nc2cccc(Cl)c2)c2ncccc2c1 (stereo unspecified)	14.9 µM	58.6 µM	3.9
COc1cc(NC(C)CCCNC(=O)NNC(=O)Nc2cccc(C(F)(F)F)c2)c2ncccc2c1 (stereo unspecified)	11.8 µM	32.1 µM	2.7
COc1cc(NC(C)CCCNC(=O)NNC(=O)Nc2ccc(Br)cc2)c2ncccc2c1 (stereo unspecified)	17.8 µM	38.7 µM	2.2
COc1cc(NC(C)CCCNC(=O)NNC(=O)/C=C/c2cc(OC)c(OC)c(OC)c2)c2ncccc2c1 (stereo unspecified)	4.5 µM	138 µM	30.7
COc1cc(NC(C)CCCNC(=O)/C=C/c2cc(C(F)(F)F)cc(C(F)(F)F)c2)c2ncccc2c1 (stereo unspecified)	11.3 µM	158 µM	14
COc1cc(NC(C)CCCNC(=O)/C=C/c2ccc(OC)c(OC)c2)c2ncccc2c1 (stereo unspecified)	11.9 µM	> 220 µM	> 18.5
COc1cc(NC(C)CCCNC(=O)NNC(=O)/C=C/c2cccc(C(F)(F)F)c2)c2ncccc2c1 (stereo unspecified)	> 19.4 µM	10.6 µM	< 0.5

SMILES	IC50 (Plasmodium falciparum)	IC50 (L6)	selectivity ratio [1]
COc1cc(NC(C)CCCNC(=O)NNC(=O)NCCc2ccccc2)c2ncccc2c1 (stereo unspecified)	27.1 µM	–	–
COc1cc(NC(C)CCCNC(=O)NNC(=O)/C(C)=C/c2ccccc2)c2ncccc2c1 (stereo unspecified)	22.9 µM	36.5 µM	1.6
COc1cc(NC(C)CCCNC(=O)/C(C)=C/c2ccccc2)c2ncccc2c1 (stereo unspecified)	> 24.8 µM	> 250 µM	–
COc1cc(NC(C)CCCNC(=O)NNC(=O)/C=C/c2cc(C(F)(F)F)cc(C(F)(F)F)c2)c2ncccc2c1 (stereo unspecified)	> 17.1 µM	> 170 µM	–
COc1cc(NC(C)CCCNC(=O)/C=C/c2cccc(C(F)(F)F)c2)c2ncccc2c1 (stereo unspecified)	15.6 µM	16.2 µM	1
COc1cc(NC(C)CCCNC(=O)NNC(=O)/C=C/c2ccc3c(c2)OCO3)c2ncccc2c1 (stereo unspecified)	20.4 µM	15.5 µM	0.8
COc1cc(NC(C)CCCNC(=O)NNC(=O)NC(c2ccccc2)c2ccccc2)c2ncccc2c1 (stereo unspecified)	10.3 µM	–	–
COc1cc(NC(C)CCCNC(=O)NNC(=O)/C=C/c2ccccc2)c2ncccc2c1 (stereo unspecified)	17.2 µM	13.9 µM	0.8
COc1cc(NC(C)CCCNC(=O)NNC(=O)/C=C/c2ccc(OC)c(OC)c2)c2ncccc2c1 (stereo unspecified)	> 19.7 µM	37 µM	< 1.9
COc1cc(NC(C)CCCNC(=O)NNC(=O)NOCc2ccccc2)c2ncccc2c1 (stereo unspecified)	20.8 µM	–	–
COc1cc(NC(C)CCCNC(=O)NNC(=O)NC2CCCC2)c2ncccc2c1 (stereo unspecified)	75.4 µM	–	–
COc1cc(NC(C)CCCNC(=O)NNC(=O)NCc2ccccc2)c2ncccc2c1 (stereo unspecified)	> 111 µM	–	–
COc1cc(NC(C)CCCNC(=O)/C=C/c2ccc(C(F)(F)F)cc2)c2ncccc2c1 (stereo unspecified)	12.9 µM	160 µM	12.4
COc1cc(NC(C)CCCNC(=O)/C=C/c2cc(OC)c(OC)c(OC)c2)c2ncccc2c1 (stereo unspecified)	8.1 µM	> 210 µM	> 25.9
COc1cc(NC(C)CCCNC(=O)NNC(=O)/C=C/c2ccccc2F)c2ncccc2c1 (stereo unspecified)	> 21.4 µM	25.1 µM	< 1.2
COc1cc(NC(C)CCCNC(=O)/C=C/c2ccccc2F)c2ncccc2c1 (stereo unspecified)	13.2 µM	3.5 µM	0.3
COc1ccc(/C=C/C(=O)NNC(=O)NCCCC(C)Nc2cc(OC)cc3cccnc23)cc1 (stereo unspecified)	22.2 µM	3.6 µM	0.2
COc1cc(NC(C)CCCNC(=O)/C=C/c2ccc3c(c2)OCO3)c2ncccc2c1 (stereo unspecified)	22.1 µM	29 µM	1.3
COc1cc(NC(C)CCCNC(=O)NNC(=O)NC2CCCCC2)c2ncccc2c1 (stereo unspecified)	46.3 µM	–	–
COc1cc(NC(C)CCCNC(=O)NNC(=O)/C=C/c2ccc(C(F)(F)F)cc2)c2ncccc2c1 (stereo unspecified)	> 19.4 µM	28.3 µM	< 1.5
COc1cc(NC(C)CCCNC(=O)NNC(=O)/C=C/c2ccc(Cl)cc2)c2ncccc2c1 (stereo unspecified)	24.2 µM	7.3 µM	0.3
COc1cc(NC(C)CCCNC(=O)NC2CCCCC2)c2ncccc2c1 (stereo unspecified)	42.1 µM	–	–
COc1cc(NC(C)CCCNC(=O)N(C2CCCCC2)C2CCCCC2)c2ncccc2c1 (stereo unspecified)	8.1 µM	–	–
COc1cc(NC(C)CCCNC(=O)NC2CCCC2)c2ncccc2c1 (stereo unspecified)	65.9 µM	–	–
COc1cc(NC(C)CCCNC(=O)NCc2ccncc2)c2ncccc2c1 (stereo unspecified)	47.3 µM	–	–
COc1cc(NC(C)CCCNC(=O)NCCO)c2ncccc2c1 (stereo unspecified)	27.4 µM	–	–
COc1cc(NC(C)CCCNC(=O)NCCCO)c2ncccc2c1 (stereo unspecified)	52.4 µM	–	–
